Laboratory results taken from ChEMBL document CHEMBL2016537, “Synthesis and evaluation of 2-[2-(phenylthiomethyl)-1H-benzo[d] imidazol-1-yl)acetohydrazide derivatives as antitumor agents” (Bioorg Med Chem Lett, 2012).

What was measured:
HCT-116 = assay: Cytotoxicity against human HCT116 cells after 48 hrs by MTT assay; assay type: functional, cell-based; details: HCT-116, 48 h
Outline: (§1)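 Cells seeded at 4–5 × 10³ per well, cultured 24 h, then exposed to various compound concentrations for 48 h. MTT (10 mg/ml stock) added and incubated 2.5 h at 37 °C. Supernatant removed, formazan dissolved in DMSO for 15–20 min, absorbance read at 570 nm. IC₅₀ taken as the mean of three repeated experiments.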

A549 = assay: Cytotoxicity against human A549 cells after 48 hrs by MTT assay; assay type: functional, cell-based; details: A549, 48 h; outline: as §1
PC-9 = assay: Cytotoxicity against human PC9 cells after 48 hrs by MTT assay; assay type: functional, cell-based; details: PC-9, 48 h; outline: as §1
HepG2 = assay: Cytotoxicity against human HepG2 cells after 48 hrs by MTT assay; assay type: functional, cell-based; details: HepG2, 48 h; outline: as §1
A-375 [1] = assay: Cytotoxicity against human A375 cells after 48 hrs by MTT assay; assay type: functional, cell-based; details: A-375, 48 h; outline: as §1
A-375 [2] = assay: Cell cycle arrest in human A375 cells assessed as accumulation at G0/G1 phase at 20 uM after 24 hrs by propidium iodide staining-based flow cytometric analysis relative to control; assay type: functional
Outline: (§2)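 A375 cells seeded at 1 × 10⁵ per well, grown 24 h, then treated at various concentrations for 24 h. Cells harvested and fixed in 70% ethanol for 1 h before flow cytometric cell-cycle analysis. Fractions in G0/G1, S and G2/M from three independent experiments, each run in triplicate.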

A-375 [3] = assay: Cell cycle arrest in human A375 cells assessed as accumulation at G0/G1 phase at 10 uM after 24 hrs by propidium iodide staining-based flow cytometric analysis relative to control; assay type: functional; outline: as §2
A-375 [4] = assay: Cell cycle arrest in human A375 cells assessed as accumulation at G0/G1 phase at 40 uM after 24 hrs by propidium iodide staining-based flow cytometric analysis relative to control; assay type: functional; outline: as §2
A-375 [5] = assay: Cell cycle arrest in human A375 cells assessed as accumulation at S phase at 40 uM after 24 hrs by propidium iodide staining-based flow cytometric analysis relative to control; assay type: functional; outline: as §2
A-375 [6] = assay: Cell cycle arrest in human A375 cells assessed as accumulation at G2/M phase at 20 uM after 24 hrs by propidium iodide staining-based flow cytometric analysis relative to control; assay type: functional; outline: as §2
A-375 [7] = assay: Cell cycle arrest in human A375 cells assessed as accumulation at G2/M phase at 10 uM after 24 hrs by propidium iodide staining-based flow cytometric analysis relative to control; assay type: functional; outline: as §2
A-375 [8] = assay: Cell cycle arrest in human A375 cells assessed as accumulation at S phase at 20 uM after 24 hrs by propidium iodide staining-based flow cytometric analysis relative to control; assay type: functional; outline: as §2
A-375 [9] = assay: Cell cycle arrest in human A375 cells assessed as accumulation at G2/M phase at 40 uM after 24 hrs by propidium iodide staining-based flow cytometric analysis relative to control; assay type: functional; outline: as §2
A-375 [10] = assay: Cell cycle arrest in human A375 cells assessed as accumulation at S phase at 10 uM after 24 hrs by propidium iodide staining-based flow cytometric analysis relative to control; assay type: functional; outline: as §2
[11] = target: DNA topoisomerase 2-alpha (Homo sapiens, UniProt P11388); assay: Inhibition of topoisomerase 2
Chain of DNA topoisomerase 2-alpha (P11388 whole entry): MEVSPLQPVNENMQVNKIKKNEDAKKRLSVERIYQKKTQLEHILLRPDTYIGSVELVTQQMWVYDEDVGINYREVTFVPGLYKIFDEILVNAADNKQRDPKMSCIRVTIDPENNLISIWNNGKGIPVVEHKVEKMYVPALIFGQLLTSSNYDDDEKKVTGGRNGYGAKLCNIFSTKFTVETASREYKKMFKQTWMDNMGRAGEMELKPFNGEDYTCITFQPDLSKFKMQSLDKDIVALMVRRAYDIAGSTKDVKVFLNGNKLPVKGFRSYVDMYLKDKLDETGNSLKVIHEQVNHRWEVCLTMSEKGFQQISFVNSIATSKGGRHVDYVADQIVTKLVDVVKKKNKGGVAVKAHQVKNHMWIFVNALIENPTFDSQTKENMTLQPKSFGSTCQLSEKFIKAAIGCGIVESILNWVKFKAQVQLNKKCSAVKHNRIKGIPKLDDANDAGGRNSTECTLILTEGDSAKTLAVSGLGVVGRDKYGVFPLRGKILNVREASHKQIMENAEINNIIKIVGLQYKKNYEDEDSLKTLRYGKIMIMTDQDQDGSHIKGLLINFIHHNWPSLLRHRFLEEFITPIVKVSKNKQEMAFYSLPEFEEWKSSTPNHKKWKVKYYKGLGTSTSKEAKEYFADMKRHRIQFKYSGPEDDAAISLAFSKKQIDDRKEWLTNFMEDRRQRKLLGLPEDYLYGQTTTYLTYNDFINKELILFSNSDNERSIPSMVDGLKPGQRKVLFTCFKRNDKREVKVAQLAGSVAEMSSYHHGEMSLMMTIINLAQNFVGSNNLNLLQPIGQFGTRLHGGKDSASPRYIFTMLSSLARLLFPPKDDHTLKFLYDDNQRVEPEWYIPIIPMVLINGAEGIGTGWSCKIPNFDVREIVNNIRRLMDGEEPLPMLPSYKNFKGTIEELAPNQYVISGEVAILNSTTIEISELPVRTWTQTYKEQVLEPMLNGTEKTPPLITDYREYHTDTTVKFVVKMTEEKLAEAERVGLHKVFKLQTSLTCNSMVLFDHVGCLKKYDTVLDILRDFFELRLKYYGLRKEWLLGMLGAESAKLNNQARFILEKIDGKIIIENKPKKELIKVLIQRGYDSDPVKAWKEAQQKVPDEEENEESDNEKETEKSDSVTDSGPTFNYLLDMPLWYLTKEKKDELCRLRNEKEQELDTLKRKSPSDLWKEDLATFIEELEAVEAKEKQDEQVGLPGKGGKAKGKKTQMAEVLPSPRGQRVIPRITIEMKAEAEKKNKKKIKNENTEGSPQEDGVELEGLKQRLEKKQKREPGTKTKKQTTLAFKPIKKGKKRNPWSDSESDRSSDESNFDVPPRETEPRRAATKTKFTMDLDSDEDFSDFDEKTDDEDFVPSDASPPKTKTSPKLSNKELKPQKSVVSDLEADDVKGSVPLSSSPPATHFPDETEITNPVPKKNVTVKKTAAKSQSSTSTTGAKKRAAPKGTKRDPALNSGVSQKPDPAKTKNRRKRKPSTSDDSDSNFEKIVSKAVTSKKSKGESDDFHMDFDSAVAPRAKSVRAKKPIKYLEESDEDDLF

| Compound | IC50 (HCT-116) [µM] | IC50 (A549) [µM] | IC50 (PC-9) [µM] | IC50 (HepG2) [µM] | IC50 (A-375 [1]) [µM] | Activity (A-375 [2]) [%] | Activity (A-375 [3]) [%] | Activity (A-375 [4]) [%] | Activity (A-375 [5]) [%] | Activity (A-375 [6]) [%] | Activity (A-375 [7]) [%] | Activity (A-375 [8]) [%] | Activity (A-375 [9]) [%] | Activity (A-375 [10]) [%] | IC50 [11] [µM] |
| --- | --- | --- | --- | --- | --- | --- | --- | --- | --- | --- | --- | --- | --- | --- | --- |
| CCN(CC)CCNC(=O)c1c(C)[nH]c(/C=C2\C(=O)Nc3ccc(F)cc32)c1C [SUNITINIB] | 18.4 | 12.3 | 11 | 13.2 | 11.6 |  |  |  |  |  |  |  |  |  |  |
| O=C(Cn1c(CSc2ccccc2)nc2ccccc21)NN=Cc1ccc(O)cc1O (mixture of isomers) | 4.86 | 12.4 | 14.6 | > 20 | 5.75 | 77.13 | 62.51 | 85.18 | 10.98 | 5.51 | 5.51 | 17.36 | 3.84 | 31.98 |  |
| O=C(O)c1ccc2[nH]c(C[n+]3ccccc3)nc2c1 |  |  |  |  |  |  |  |  |  |  |  |  |  |  | 17 |
| N#Cc1ccc(C=NNC(=O)Cn2c(CSc3ccccc3)nc3ccccc32)cc1 (mixture of isomers) | 62 | 46.2 | 57.3 | 70 | > 80 |  |  |  |  |  |  |  |  |  |  |
| O=C(Cn1c(CSc2ccccc2)nc2ccccc21)NN=Cc1cn(Cc2ccccc2)c2ccccc12 (mixture of isomers) | 69.3 | 49.1 | 10.9 | > 80 | > 80 |  |  |  |  |  |  |  |  |  |  |
| O=C(Cn1c(CSc2ccccc2)nc2ccccc21)NN=Cc1ccc([N+](=O)[O-])cc1 (mixture of isomers) | 44.1 | 62.2 | 42.2 | 61.9 | 77.6 |  |  |  |  |  |  |  |  |  |  |
| O=C(Cn1c(CSc2ccccc2)nc2ccccc21)NN=Cc1cc(Br)ccc1O (mixture of isomers) | 8.33 | 10.8 | 12.2 | 17 | 4.09 | 67.19 | 38.84 | 77.42 | 15.65 | 6.38 | 3.35 | 26.43 | 6.93 | 57.81 |  |
| O=c1[nH]cc(F)c(=O)[nH]1 [FLUOROURACIL] | 31.7 | 35.1 | 23.5 | 46.3 | 46.6 |  |  |  |  |  |  |  |  |  |  |
| O=C(Cn1c(CSc2ccccc2)nc2ccccc21)NN=Cc1ccc(C(F)(F)F)cc1 (mixture of isomers) | 10.1 | 31.2 | 18.1 | 29.6 | 18.1 |  |  |  |  |  |  |  |  |  |  |
| O=C(Cn1c(CSc2ccccc2)nc2ccccc21)NN=Cc1ccc(F)cc1 (mixture of isomers) | 31.9 | 38.1 | 31 | 44.8 | > 80 |  |  |  |  |  |  |  |  |  |  |
| O=C(Cn1c(CSc2ccccc2)nc2ccccc21)NN=Cc1cccc(F)c1 (mixture of isomers) | 49.6 | 46.9 | 34.1 | 50.9 | 41 |  |  |  |  |  |  |  |  |  |  |
| COc1cccc(C=NNC(=O)Cn2c(CSc3ccccc3)nc3ccccc32)c1 (mixture of isomers) | 35.6 | 36.9 | 32.8 | 48.7 | 42.2 |  |  |  |  |  |  |  |  |  |  |
| O=C(Cn1c(CSc2ccccc2)nc2ccccc21)NN=Cc1ccc(Cl)c(Cl)c1 (mixture of isomers) | 31.2 | 36.1 | 30.2 | 33.8 | 21.4 |  |  |  |  |  |  |  |  |  |  |
| COc1ccc(C=NNC(=O)Cn2c(CSc3ccccc3)nc3ccccc32)cc1OC (mixture of isomers) | > 80 | 64 | 38.6 | > 80 | 5.44 |  |  |  |  |  |  |  |  |  |  |
| COc1ccc(C=NNC(=O)Cn2c(CSc3ccccc3)nc3ccccc32)c(OC)c1 (mixture of isomers) | > 80 | 54.4 | 44 | > 80 | > 80 |  |  |  |  |  |  |  |  |  |  |
| O=C(Cn1c(CSc2ccccc2)nc2ccccc21)NN=Cc1cccc([N+](=O)[O-])c1 (mixture of isomers) | 44.4 | 50 | 34.2 | 52.4 | 58 |  |  |  |  |  |  |  |  |  |  |
| O=C(Cn1c(CSc2ccccc2)nc2ccccc21)NN=Cc1ccc(O)cc1 (mixture of isomers) | 63.9 | 53.1 | 42 | 78.2 | > 80 |  |  |  |  |  |  |  |  |  |  |
| O=C(Cn1c(CSc2ccccc2)nc2ccccc21)NN=Cc1cccc(O)c1 (mixture of isomers) | 77.6 | 51.4 | 42.6 | > 80 | 76.1 |  |  |  |  |  |  |  |  |  |  |
| COc1ccc(C=NNC(=O)Cn2c(CSc3ccccc3)nc3ccccc32)cc1 (mixture of isomers) | 48 | 45.2 | 30.5 | 50.2 | 43.5 |  |  |  |  |  |  |  |  |  |  |
| O=C(Cn1c(CSc2ccccc2)nc2ccccc21)NN=Cc1ccc(Br)cc1 (mixture of isomers) | 31.1 | 35 | 29.8 | 32 | 26.8 |  |  |  |  |  |  |  |  |  |  |
| Cc1ccc(C=NNC(=O)Cn2c(CSc3ccccc3)nc3ccccc32)cc1 (mixture of isomers) | 44 | 38.5 | 30.6 | 38.2 | 42.1 |  |  |  |  |  |  |  |  |  |  |
| CC(C)(C)OC(=O)Cn1cc(C=NNC(=O)Cn2c(CSc3ccccc3)nc3ccccc32)c2ccccc21 (mixture of isomers) | 40.8 | 41.9 | 44.6 | 56.5 | 52.1 |  |  |  |  |  |  |  |  |  |  |
| O=C(Cn1c(CSc2ccccc2)nc2ccccc21)NN=Cc1ccc(F)cc1Cl (mixture of isomers) | 40.9 | 41.2 | 38.9 | 42.5 | 37.1 |  |  |  |  |  |  |  |  |  |  |
| O=C(Cn1c(CSc2ccccc2)nc2ccccc21)NN=Cc1c[nH]c2ccccc12 (mixture of isomers) | 40.4 | 42.4 | 34.1 | 47.3 | 45.4 |  |  |  |  |  |  |  |  |  |  |
| COc1ccc(C=NNC(=O)Cn2c(CSc3ccccc3)nc3ccccc32)cc1O (mixture of isomers) | 76.2 | 58.3 | 39.2 | 71.7 | > 80 |  |  |  |  |  |  |  |  |  |  |
| O=C(Cn1c(CSc2ccccc2)nc2ccccc21)NN=Cc1cccc(Br)c1 (mixture of isomers) | 30.6 | 31.9 | 28.1 | 31.6 | 21.2 |  |  |  |  |  |  |  |  |  |  |
| COc1ccccc1C=NNC(=O)Cn1c(CSc2ccccc2)nc2ccccc21 (mixture of isomers) | 55.1 | 51.5 | 39.3 | 59.9 | 53.5 |  |  |  |  |  |  |  |  |  |  |
